# Experimental data as given in ChEMBL document CHEMBL5236612, “Heterobivalent Inhibitors of Acetyl-CoA Carboxylase: Drug Target Residence Time and Time-Dependent Antibacterial Activity” (J Med Chem, 2022).
# Activity calls are given as the source filed them. No cut-off for these calls is given here.
# What was measured:
# [1] = Inhibition of Escherichia coli ACC expressed in Escherichia coli BL21(DE3) pLysS incubated for 45 mins in presence of ATP and acetyl coA by fluorescence polarization assay
# Summary of the method: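 E. coli BC (1 nM), biotinylated BCCP (2 nM) and CT (1 nM), His-tag purified then size-exclusion purified, preincubated with inhibitor in 100 mM HEPES pH 8.0, 15 mM KHCO3, 20 mM MgCl2. ADP detected by Transcreener fluorescence polarization; Morrison fit for Ki when tight binding; triplicate.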
# Escherichia coli [2] = test: Antibacterial activity against Escherichia coli K12 incubated for 24 hrs by microbroth dilution method; type: functional
# Escherichia coli [3] = test: Antibacterial activity against acrAB knockout Escherichia coli MG1655 incubated for 24 hrs in presence of PMBN by microbroth dilution method; type: functional
# Escherichia coli [4] = test: Antibacterial activity against tolC knockout Escherichia coli incubated for 24 hrs in presence of PMBN by microbroth dilution method; type: functional
# Escherichia coli [5] = test: (§1) Displacement of 11-(4-(22-(2,4-dibromo-3-(2,7-diaminopyrido[2,3-d]pyrimidin-6-yl)phenoxy)-5,8,11,14,17,20-hexaoxadocos-1-yl)-1H-1,2,3-triazol-1-yl)-N-((1S)-3-(((2S)-3-methyl-1-((3R,4S)-4-methyl-2,5-dioxopyrrolidin-3-yl)-1-oxobutan-2-yl)amino)-3-oxo-1-phenylpropyl)undecanamide from Escherichia coli ACC expressed in Escherichia coli BL21(DE3) pLysS at 100 uM preincubated for 1 hr followed by compound addition by LC-MS/MS method
# Summary of the method: (§2)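 Purified E. coli ACC (1 μM), in 100 mM HEPES pH 8.0 with 15 mM KHCO3 and 20 mM MgCl2, was held 1 h at 22 °C with equimolar heterobivalent inhibitor. Competitor was then added: 100 μM of one warhead alone, or 50 μM each of both warheads together. At timed points, aliquots were spun through G-25 gel filtration columns in 10 mM ammonium formate pH 8.0. Flow-through was denatured in 50% MeCN and bound inhibitor quantified by LC-MS/MS. Dissociation rate came from a single-exponential fit.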
# Escherichia coli [6] = test: Antibacterial activity against Escherichia coli harbouring TolC-deficient mutant assessed as post antibiotic effect by measuring time required for increase in 1 log10 CFU/ml of bacteria at 8 times MIC incubated for 1 hr followed by compound washout and measured for 16 hrs; type: functional
# Escherichia coli [7] = test: Antibacterial activity against Escherichia coli harbouring TolC-deficient mutant assessed as post antibiotic effect by measuring time required for increase in 1 log10 CFU/ml of bacteria at 16 times MIC incubated for 1 hr followed by compound washout and measured for 16 hrs; type: functional
# Escherichia coli [8] = test: Antibacterial activity against Escherichia coli harbouring TolC-deficient mutant assessed as post antibiotic effect by measuring time required for increase in 1 log10 CFU/ml of bacteria at 32 times MIC incubated for 1 hr followed by compound washout and measured for 16 hrs; type: functional
# Escherichia coli [9] = test: as §1, with “50” for “100”, “hr in presence of Moiramide-B” for “hr”; summary of the method: as §2
# Escherichia coli [10] = test: as §1, with “50” for “100”, “hr in presence of 6-(2,6-dibromophenyl)pyrido[2,3-d]pyrimidine-2,7-diamine” for “hr”; summary of the method: as §2
# Escherichia coli [11] = test: Antibacterial activity against Escherichia coli incubated for 24 hrs in presence of PMBN by microbroth dilution method; type: functional
# Escherichia coli [12] = test: Antibacterial activity against acrAB knockout Escherichia coli MG1655 incubated for 24 hrs by microbroth dilution method; type: functional
# Escherichia coli [13] = test: Antibacterial activity against tolC knockout Escherichia coli incubated for 24 hrs by microbroth dilution method; type: functional
# Escherichia coli [14] = test: Additive antibacterial activity against Escherichia coli harbouring TolC-deficient mutant assessed as fractional inhibitory concentration index; type: functional
# Summary of the method: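 Checkerboard MIC of two compounds combined against tolC-knockout E. coli, without PMBN; FIC index derived from combination MICs.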
# Escherichia coli [15] = test: Synergistic antibacterial activity against Escherichia coli harbouring TolC-deficient mutant assessed as fractional inhibitory concentration index at […] in presence of PMBN; type: functional; settings: dose 0.025 µM
# [16] = Inhibition of Escherichia coli ACC expressed in Escherichia coli BLR(DE3) cells
# [17] = Inhibition of Escherichia coli biotin carboxylase in presence of ATP and NADH by UV-Vis spectrophotometric assay
# [18] = Inhibition of Escherichia coli ACC incubated for 5 mins
# Summary of the method: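 ACC reconstituted from 1 nM BC, 2 nM biotinylated BCCP and 1 nM CT (His-tagged E. coli proteins) in 100 mM HEPES pH 8.0 with 15 mM KHCO3 and 20 mM MgCl2. Enzyme was mixed with inhibitor or DMSO, and reactions were started with 10 μM ATP and 200 μM acetyl-CoA. ADP formed was read by Transcreener fluorescence polarization after a 45 min endpoint.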
Structure (SMILES),MIC (Escherichia coli [2]) [µM],MIC (Escherichia coli [3]) [µM],MIC (Escherichia coli [4]) [µM],Activity (Escherichia coli [5]),IC50 [1] [µM],MIC (Escherichia coli [13]) [µM],also measured
CC(C)[C@H](NC(=O)C[C@H](NC(=O)CCCCCCCCCCn1cc(CCCCOCCOCCOCCOCCOCCOCCOCCOCCOCCOCCOCCOCCOc2ccc(Br)c(-c3cc4cnc(N)nc4nc3N)c2Br)nn1)c1ccccc1)C(=O)[C@@H]1C(=O)NC(=O)[C@H]1C,> 25,6.25,1.56,inactive,–,–,Ki [1]: 0.00018 µM; PAE (Escherichia coli [6]): 2.1 h; PAE (Escherichia coli [7]): 2.6 h; PAE (Escherichia coli [8]): 3.6 h; Activity (Escherichia coli [9]): Active; Activity (Escherichia coli [10]): Active
C/C=C/C=C/C(=O)N[C@@H](CC(=O)N[C@H](C(=O)[C@@H]1C(=O)NC(=O)[C@H]1C)C(C)C)c1ccccc1,> 25,0.39,0.1,inactive,0.0045,1.56,MIC (Escherichia coli [11]): 3.13 µM; MIC (Escherichia coli [12]): 25 µM; fractional inhibitory concentration index (FICI) (Escherichia coli [14]): 0.5; FIC (Escherichia coli [15]): 0.38; Activity (Escherichia coli [10]): Active; IC50 [16]: 0.006 µM
CC(C)[C@H](NC(=O)C[C@H](NC(=O)CCCCCCCCCCN=[N+]=[N-])c1ccccc1)C(=O)[C@@H]1C(=O)NC(=O)[C@H]1C,> 25,1.56,0.2,–,0.074,–,MIC (Escherichia coli [11]): 12.5 µM; MIC (Escherichia coli [12]): > 25 µM
C#CCCCCOCCOCCOCCOCCOCCOCCOCCOCCOCCOCCOCCOCCOCCOCCOCCOCCOCCOCCOc1ccc(Br)c(-c2cc3cnc(N)nc3nc2N)c1Br,–,> 25,12.5,–,0.126,> 25,–
COc1ccc(Br)c(-c2cc3cnc(N)nc3nc2N)c1Br,–,–,–,–,–,–,IC50 [17]: ≤ 0.25 µM
Nc1ncc2cc(-c3c(Br)cccc3Br)c(N)nc2n1,–,–,–,inactive,–,1.56,fractional inhibitory concentration index (FICI) (Escherichia coli [14]): 0.5; Activity (Escherichia coli [9]): Active; IC50 [18]: < 0.005 µM
C#CCCCCOc1ccc(Br)c(-c2cc3cnc(N)nc3nc2N)c1Br,> 25,0.78,0.78,–,≤ 0.001,1.56,MIC (Escherichia coli [11]): 12.5 µM; MIC (Escherichia coli [12]): > 25 µM
CC(C)[C@H](NC(=O)C[C@H](NC(=O)CCCCCCCCCCn1cc(CCCCOCCOCCOCCOCCOCCOCCOc2cc(Br)c(-c3cc4cnc(N)nc4nc3N)c(Br)c2)nn1)c1ccccc1)C(=O)[C@@H]1C(=O)NC(=O)[C@H]1C,–,> 25,0.78,–,0.00353,6.25,–
CC(C)[C@H](NC(=O)C[C@H](NC(=O)CCCCCCCCCCn1cc(CCCCOCCOCCOCCOCCOCCOCCOc2ccc(Br)c(-c3cc4cnc(N)nc4nc3N)c2Br)nn1)c1ccccc1)C(=O)[C@@H]1C(=O)NC(=O)[C@H]1C,> 25,3.13,0.39,–,–,–,Ki [1]: 0.00025 µM; MIC (Escherichia coli [11]): > 25 µM; MIC (Escherichia coli [12]): > 25 µM; PAE (Escherichia coli [6]): 1.7 h; PAE (Escherichia coli [7]): 1.7 h; PAE (Escherichia coli [8]): 3.4 h
C#CCCCCOCCOCCOCCOCCOCCOCCOc1ccc(Br)c(-c2cc3cnc(N)nc3nc2N)c1Br,> 25,6.25,–,–,0.032,–,–
C#CCCCCOCCOCCOCCOCCOCCOCCOCCOCCOCCOCCOCCOCCOCCOCCOCCOc1ccc(Br)c(-c2cc3cnc(N)nc3nc2N)c1Br,> 25,> 25,12.5,–,0.064,25,–
Nc1ncc2cc(-c3c(Br)ccc(OCCO)c3Br)c(N)nc2n1,–,–,–,–,–,–,IC50 [17]: 0.55 µM
CC(C)[C@H](NC(=O)C[C@H](NC(=O)CCCCCCCCCCn1cc(CCCCOCCOCCOCCOCCOCCOCCOCCOCCOCCOc2ccc(Br)c(-c3cc4cnc(N)nc4nc3N)c2Br)nn1)c1ccccc1)C(=O)[C@@H]1C(=O)NC(=O)[C@H]1C,> 25,3.13,0.78,inactive,–,–,Ki [1]: 0.00031 µM; PAE (Escherichia coli [6]): 1.2 h; PAE (Escherichia coli [7]): 1.8 h; PAE (Escherichia coli [8]): 3.4 h; Activity (Escherichia coli [9]): Active; Activity (Escherichia coli [10]): Active
CC(C)[C@H](NC(=O)C[C@H](NC(=O)CCCCCCCCCCn1cc(CCCCOCCOCCOCCOCCOCCOCCOCCOCCOCCOCCOCCOCCOCCOCCOCCOc2ccc(Br)c(-c3cc4cnc(N)nc4nc3N)c2Br)nn1)c1ccccc1)C(=O)[C@@H]1C(=O)NC(=O)[C@H]1C,> 25,12.5,1.56,inactive,–,–,Ki [1]: 0.00033 µM; PAE (Escherichia coli [6]): 1.9 h; PAE (Escherichia coli [7]): 3.8 h; PAE (Escherichia coli [8]): 4.6 h; Activity (Escherichia coli [9]): Active; Activity (Escherichia coli [10]): Active
Nc1ncc2cc(-c3c(Br)cc(OCCO)cc3Br)c(N)nc2n1,–,–,–,–,–,–,IC50 [17]: 0.73 µM
CC(C)[C@H](NC(=O)C[C@H](NC(=O)CCCCCCCCCCn1cc(CCCCOc2ccc(Br)c(-c3cc4cnc(N)nc4nc3N)c2Br)nn1)c1ccccc1)C(=O)[C@@H]1C(=O)NC(=O)[C@H]1C,> 25,12.5,0.78,inactive,0.00181,–,PAE (Escherichia coli [6]): 1.9 h; PAE (Escherichia coli [7]): 2.2 h; PAE (Escherichia coli [8]): 3.8 h; Activity (Escherichia coli [9]): Active; Activity (Escherichia coli [10]): Active
C#CCCCCOCCOCCOCCOCCOCCOCCOCCOCCOCCOCCOCCOCCOc1ccc(Br)c(-c2cc3cnc(N)nc3nc2N)c1Br,> 25,> 25,–,–,0.082,25,–
C#CCCCCOCCOCCOCCOc1ccc(Br)c(-c2cc3cnc(N)nc3nc2N)c1Br,> 25,3.13,1.56,–,0.019,–,–
C#CCCCCOCCOCCOCCOCCOCCOCCOc1cc(Br)c(-c2cc3cnc(N)nc3nc2N)c(Br)c1,–,> 25,> 25,–,0.849,–,–
C#CCCCCOCCOCCOCCOCCOCCOCCOCCOCCOCCOc1ccc(Br)c(-c2cc3cnc(N)nc3nc2N)c1Br,> 25,15,12.5,–,0.098,25,–
CC(C)[C@H](NC(=O)C[C@H](NC(=O)CCCCCCCCCCn1cc(CCCCOCCOCCOCCOc2ccc(Br)c(-c3cc4cnc(N)nc4nc3N)c2Br)nn1)c1ccccc1)C(=O)[C@@H]1C(=O)NC(=O)[C@H]1C,> 25,6.25,0.78,inactive,–,3.13,Ki [1]: 0.00026 µM; PAE (Escherichia coli [6]): 1 h; PAE (Escherichia coli [7]): 1.2 h; PAE (Escherichia coli [8]): 2.6 h; Activity (Escherichia coli [9]): Active; Activity (Escherichia coli [10]): Active
COc1cc(Br)c(-c2cc3cnc(N)nc3nc2N)c(Br)c1,–,–,–,–,–,–,IC50 [17]: 1.2 µM
